Measurements reported in ChEMBL document CHEMBL1132580, “Syntheses and biological activities of rebeccamycin analogues. Introduction of a halogenoacetyl substituent” (J Med Chem, 1999).
Values after ≈ are worked out from the molar mass of the structure shown. Active and inactive are the calls of the source. The calls are words filed in the database; no cut-off is given here.

What was measured:
[1] = Selectivity Index (SI) refers to the ratio of the anti HIV activities CC50/IC50 in HIV-1 Lai infected CEM-SS cells.; format: functional
Procedure, shortened: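 SI = CC50/IC50. CC50 came from MTT viability (OD 540 nm) of uninfected CEM-SS cells. IC50 came from reverse transcriptase activity of virus released after 5 days from HIV-1 Lai–infected CEM-SS cells. Both values were taken from median effect plots.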

[2] = system: P388; assay: Cytotoxicity against P388 leukemia cells; format: functional, cell-based; settings: Mus musculus
Procedure, shortened: (§1)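 Murine P388 (camptothecin-sensitive) and P388/CPT5 (camptothecin-resistant, mutant top1) leukemia cells were exposed to a range of drug concentrations for 96 h at 37 °C. Viability was read by neutral red staining. IC50 is the concentration inhibiting growth by 50%.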

[3] = Resistance Index (RI) refers to the ratio of the [IC50 (P388/CPT5)] / IC50 P388.; format: functional
Procedure, shortened: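 Ratio of IC50 in P388/CPT5 cells to IC50 in P388 cells. Both IC50 values came from 96 h drug exposure at 37 °C with neutral red viability readout.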

[4] = molecular target: Protein kinase C (PKC); assay: (§2) Inhibition of protein kinase C (PKC); format: protein assay
Procedure, shortened: (§3)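 PKC-α activity was assayed with protamine sulfate as substrate. IC50 values were determined.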

[5] = system: Bacillus cereus; assay: Minimum inhibitory concentration against gram-positive Bacillus cereus; format: functional
Procedure, shortened: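 Broth dilution in Mueller–Hinton broth pH 7.4 against B. cereus ATCC 14579. Compounds were diluted in DMSO across 12 tubes spanning 100 to 0.05 μg/mL. Read after 24 h at 27 °C.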

[6] = system: Nucleic Acid; assay: Variation in melting temperature (delta Tm) of helix-to-coil transition of DNA was reported.; format: nucleic-acid assay
Procedure, shortened: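 A260 was followed over 20–100 °C at 1 °C/min using 20 μM calf thymus DNA with or without drug (10 μM) in BPE buffer pH 7.1 (6 mM Na2HPO4, 2 mM NaH2PO4, 1 mM EDTA). Tm was taken as the midpoint of the hyperchromic transition from the first-derivative plot.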

[7] = system: P388; assay: Cytotoxicity against P388/CPT5 leukemia cells.; format: functional, cell-based; settings: Mus musculus; procedure, shortened: as §1
[8] = system: CEM-SS; assay: Anti-HIV-1 activity in CEM-SS cells was measured by the quantification of the reverse transcriptase activity, associated with the virus particles released from HIV-1 infected cells in the culture medium.; format: functional, cell-based; settings: Homo sapiens
Procedure, shortened: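 CEM-SS cells in RPMI 1640 with 10% FBS at 37 °C, 5% CO2 were infected with HIV-1 Lai (100 TCID50). After 30 min adsorption the cells were washed and resuspended at 10⁵ cells/mL with a range of compound concentrations. Virus production was measured as reverse transcriptase activity after 5 days. IC50 was taken from a median effect plot of dose–effect data.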

[9] = system: DNA topoisomerase 1 (Bos taurus); assay: Minimum inhibitory concentration against DNA topoisomerase I
[10] = system: Streptomyces chartreusis; assay: Antimicrobial activity against gram-positive […] chartreusis NRRL 11407 was determined by antibiogram test.++ means growth inhibition zone was 8-9 mm.; format: functional, organism-based
[11] = system: Bacillus cereus; assay: Antimicrobial activity against gram-positive Bacillus cereusATCC 14579 was determined by antibiogram test.++ means growth inhibition zone was 8-9 mm.; format: functional, organism-based; settings: ATCC 14579
Procedure, shortened: (§4)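 Paper-disk diffusion (6 mm disks, 300 μg drug per disk from DMSO solution) on Mueller-Hinton agar against B. cereus ATCC 14579. Inhibition zones were scored after 24 h at 27 °C.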

[12] = system: CEM-SS; assay: Cytotoxicity against HIV-1 Lai infected CEM-SS cells; format: functional; settings: Homo sapiens, in the assay text read “uninfected CEM-SS cells” for “HIV-1 Lai infected CEM-SS cells”
Procedure, shortened: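 Uninfected CEM-SS cells were incubated in parallel with a range of compound concentrations. Viability was read by MTT reduction to formazan (OD 540 nm). CC50 is the concentration reducing viability by 50%, derived with the median-effect program.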

[13] = system: CEM-SS; assay: Cytotoxicity against uninfected CEM-SS cells; settings: Homo sapiens
[14] = molecular target: Protein kinase C (PKC); assay: as §2; format: functional; procedure, shortened: as §3
[15] = system: Streptomyces chartreusis; assay: Antimicrobial activity against gram-positive […] chartreusis NRRL 11407 was determined by antibiogram test.+++ means growth inhibition zone was 10-12 mm.; format: functional, organism-based
[16] = system: Bacillus cereus; assay: Antimicrobial activity against gram-positive Bacillus cereusATCC 14579 was determined by antibiogram test.+/- means growth inhibition zone was 6-7 mm.; format: functional, organism-based; settings: ATCC 14579; procedure, shortened: as §4
[17] = system: Bacillus cereus; assay: Antimicrobial activity against gram-positive Bacillus cereusATCC 14579 was determined by antibiogram test.+ means growth inhibition zone was 7-8 mm.; format: functional, organism-based; settings: ATCC 14579; procedure, shortened: as §4

IC50 [4] [µM] | MIC [5] [µM] | DeltaTm [6] | IC50 [8] [µM] | MIC [9] [µM] | IC50 [14] [µM] | Structure (SMILES) | Selectivity index [1] | IC50 [2] [µM] | Resistance index [3] | IC50 [7] [µM] | Antimicrobial activity [10] | Antimicrobial activity [11] | CC50 [12] [µM] | CC50 [13] [µM] | Antimicrobial activity [15] | Antimicrobial activity [16] | Antimicrobial activity [17]
> 161 | 5.02 (≈ 3.12 µg/mL) | 3.2 | 0.15 | 1.61 (≈ 1 µg/mL) |  | COC1C(CO)OC(n2c3ccccc3c3c4c(c5c6ccccc6[nH]c5c32)C(=O)NC4=O)C(O)C1OC(=O)CBr (stereo not given) | 2.9 | 0.16 | 20 | 3.2 | Partially active | Active | 0.44 |  |  |  | 
 | > 81 | 0.5 | 1.4 | > 16 | > 163 | COC1C(CO)OC(n2c3c(Cl)cccc3c3c4c(c5c6cccc(Cl)c6[nH]c5c32)C(=O)NC4=O)C(OC(C)=O)C1O (stereo not given) |  | 0.48 | 6.7 | 3.3 |  |  |  | 1.2 |  |  | 
 | 46 (≈ 25 µg/mL) |  |  | 18 (≈ 9.78 µg/mL) |  | COC1C(CO)OC(n2c3ccccc3c3c4c(c5c6ccccc6[nH]c5c32)C(=O)NC4=O)C(OC(C)=O)C1O (stereo not given) |  | 0.55 | 8.3 | 4.6 |  |  |  |  | growth inhibition zone was 10-12 mm | +/- | 
101 | > 72 | 0.5 | 0.33 | 1.45 (≈ 1 µg/mL) |  | COC1C(COC(=O)CBr)OC(n2c3c(Cl)cccc3c3c4c(c5c6cccc(Cl)c6[nH]c5c32)C(=O)NC4=O)C(O)C1O (stereo not given) | 4.4 | 0.43 | 10 | 4.3 |  |  |  | 1.45 |  | inactive | 
> 142 | > 100 | 4.1 |  |  |  | CO[C@H]1[C@H](O)[C@@H](O)[C@H](n2c3ccccc3c3c4c(c5c6ccccc6[nH]c5c32)C(=O)NC4=O)O[C@@H]1CO | 5.6 |  | > 28 | > 20 |  |  | 0.9 |  |  |  | 
> 162 | 5.02 (≈ 3.12 µg/mL) | 3.7 | 0.12 | 1.59 (≈ 0.99 µg/mL) |  | COC1C(CO)OC(n2c3ccccc3c3c4c(c5c6ccccc6[nH]c5c32)C(=O)NC4=O)C(OC(=O)CBr)C1O (stereo not given) | 3.8 | 0.48 | 10.4 | 5 | Partially active | Active | 0.46 |  |  |  | 
24 | 1.81 (≈ 1.25 µg/mL) | 0.5 | 0.98 | > 14 |  | COC1C(CO)OC(n2c3c(Cl)cccc3c3c4c(c5c6cccc(Cl)c6[nH]c5c32)C(=O)NC4=O)C(OC(=O)CBr)C1O (stereo not given) | 2.3 | 0.26 | 2.5 | 0.94 |  | Active | 2.3 |  |  |  | 
> 144 | > 72 | 0 | 0.5 | 1.44 (≈ 1 µg/mL) |  | COC1C(CO)OC(n2c3ccccc3c3c4c(c5c6ccccc6[nH]c5c32)C(=O)N(CCCCOC(=O)CBr)C4=O)C(O)C1O (stereo not given) | 1.1 | 1.94 | > 7.4 | > 14.4 |  |  | 0.57 |  |  | inactive | 
> 151 | 4.72 (≈ 3.12 µg/mL) | 1.2 | 0.45 | 1.14 (≈ 0.753 µg/mL) |  | COC1C(CO)OC(n2c3c(Cl)cccc3c3c4c(c5c6cccc(Cl)c6[nH]c5c32)C(=O)N(CC(=O)CCl)C4=O)C(O)C1O (stereo not given) | 2.7 | 0.24 | 15 | 3.5 |  |  |  | 1.2 | Active |  | Partially active
> 175 | 10.9 (≈ 6.22 µg/mL) | 0 |  |  |  | CO[C@H]1[C@H](O)[C@@H](O)[C@H](n2c3c(Cl)cccc3c3c4c(c5c6cccc(Cl)c6[nH]c5c32)C(=O)NC4=O)O[C@@H]1CO [REBECCAMYCIN] | 2 |  | 8.6 | 10.5 | Partially active | Active |  |  |  |  | 
